We go through 19 compounds from ChEMBL document CHEMBL4613307, “Sigma Receptor Ligands Carrying a Nitric Oxide Donor Nitrate Moiety: Synthesis, In Silico, and Biological Evaluation” (ACS Med Chem Lett, 2020).

Active and inactive are the calls of the source. No cut-off for these calls is given here.

The target of data set [1] is T1, Sigma intracellular receptor 2 (Homo sapiens, UniProt Q5BJF2). Description: Displacement of [3H]-di-o-tolylguanidine from sigma2 receptor (unknown origin) incubated for 1 hr in presence of (+)SKF10047 by liquid scintillation counting method. In a few lines: (§1)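 Radioligand binding at σ1 and σ2 receptors, with [3H]DTG as the σ2 radioligand. Ki given as mean ± SD of at least two experiments run in triplicate.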
T1 sequence (Q5BJF2 whole entry): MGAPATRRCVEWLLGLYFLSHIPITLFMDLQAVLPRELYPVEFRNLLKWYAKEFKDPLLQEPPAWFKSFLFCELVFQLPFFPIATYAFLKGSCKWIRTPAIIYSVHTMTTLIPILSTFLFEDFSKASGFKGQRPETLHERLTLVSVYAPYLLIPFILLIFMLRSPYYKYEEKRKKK

In data set [2] the target is Sigma non-opioid intracellular receptor 1 (Cavia porcellus, UniProt Q60492). Put plainly: Displacement of [3H]-(+)-pentazocine from sigma1 receptor in guinea pig brain membranes incubated for 1 hr by liquid scintillation counting method. Type of data set: cell membranes, Membrane. In a few lines: as §1
Chain of Sigma non-opioid intracellular receptor 1 (Q60492 whole entry): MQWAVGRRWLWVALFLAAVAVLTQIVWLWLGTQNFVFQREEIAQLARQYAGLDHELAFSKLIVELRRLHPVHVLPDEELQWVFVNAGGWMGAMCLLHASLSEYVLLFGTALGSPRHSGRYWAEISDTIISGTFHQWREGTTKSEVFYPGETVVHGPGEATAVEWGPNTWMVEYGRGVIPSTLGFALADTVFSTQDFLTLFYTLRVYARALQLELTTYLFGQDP
A general note: Loss of bound radioactivity is the signal in a displacement assay; it reports binding, not function.

The subject of data set [3] is HFF-1. Put plainly: Cytotoxicity against human HFF1 cells assessed as reduction in cell viability after 24 hrs by MTT assay. Type of data set: cell-based. The conditions noted are these: HFF-1, 24 h. The gist of the method: (§2)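 MTT viability assay in Caco-2, MCF-7 and HFF-1 cells; top tested concentration 100 μM. IC50 given as mean ± SD of at least two experiments run in quadruplicate.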
A general note: Tetrazolium dyes change colour on reduction, which living cells bring about.

For data set [4], the system named is MCF7. Description: Cytotoxicity against human MCF7 cells assessed as reduction in cell viability after 24 hrs by MTT assay. The format is functional, cell-based. The settings on record: MCF7, 24 h. The gist of the method:
as §2

Data set [5] concerns HFF-1. Put plainly: Cytotoxicity against human HFF1 cells assessed as reduction in cell viability at 100 uM after 24 hrs by MTT assay relative to control. Type of data set: cell-based. The conditions noted are these: hff-1, 24 h.
Data set [6] relates to MCF7. Description: Cytotoxicity against human MCF7 cells assessed as restoration of cell viability loss at IC50 after 24 hrs in presence of PTZ by MTT assay. Type of data set: functional, cell-based. The gist of the method: (§3)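 MCF-7 cells given the test agent at its viability-reducing concentration together with 1 μM σ1 agonist (+)-pentazocine or 1 μM σ2 antagonist 1-phenethylpiperidine (AC927); viability read by MTT.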

A short description of data set [7]: Drug metabolism in Tris-HCl buffer assessed as amount of nitrite released at 100 uM and 37 degree C after 30 mins in presence of nitrate reductase and NADPH by Griess reagent based spectrophotometric analysis. The format is physicochemical. The settings on record: 0.5 h. In a few lines: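 Test agents at 100 μM incubated in Tris-HCl buffer at 37 °C for 30 min; total nitrite measured with Griess reagent.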
A general note: Nitrite, measured by Griess reagent, commonly stands in for NO production.

Data set [8] concerns MCF7. Put plainly: Cytotoxicity against human MCF7 cells assessed as restoration of cell viability loss at IC50 after 24 hrs in presence of AC927 by MTT assay. Type of data set: functional, cell-based. In a few lines: as §3
In data set [9] the test system is Caco-2. Description: Cytotoxicity against human Caco2 cells assessed as reduction in cell viability after 24 hrs by MTT assay. The settings on record: Caco-2, 24 h. Type of data set: functional, cell-based. In a few lines:
as §2

Data set [10] has as its target T1, Sigma intracellular receptor 2. Description: Displacement of [3H]-di-o-tolylguanidine from sigma2 receptor (unknown origin) at 10 uM incubated for 1 hr in presence of (+)SKF10047 by liquid scintillation counting method relative to control.
The subject of data set [11] is MCF7. Put plainly: Cytotoxicity against human MCF7 cells assessed as reduction in cell viability at 100 uM after 24 hrs by MTT assay relative to control. The format is functional.
For data set [12], the target named is Sigma non-opioid intracellular receptor 1 (Cavia porcellus) (UniProt Q60492). Put plainly: Displacement of [3H]-(+)-pentazocine from sigma1 receptor in guinea pig brain membranes at 10 uM incubated for 1 hr by liquid scintillation counting method relative to control. Type of data set: cell membranes. The conditions noted are these: Membrane.
Chain of Sigma non-opioid intracellular receptor 1 (Cavia porcellus) (Q60492 whole entry): as above
Data set [13] relates to Caco-2. Description: Cytotoxicity against human Caco2 cells assessed as reduction in cell viability at 100 uM after 24 hrs by MTT assay relative to control. Type of data set: functional.

For orientation: Ki means a measure of affinity in units of concentration, obtained from inhibition or displacement. Turning to `O=C(Cc1ccc(CO[N+](=O)[O-])cc1)NC1CCN(Cc2ccccc2)CC1`, the inhibition constant (Ki) in data set [1] is 2510 nM; in data set [2], 170 nM.
As a reminder, the IC50 is the midpoint of a concentration-inhibition curve. As to `O=C(NCCCCN1CCC(Cc2ccccc2)CC1)c1ccc(CO[N+](=O)[O-])cc1`, the IC50 in the data set with HFF-1 [3] was > 100000 nM; with MCF7 [4], 26000 nM; in the data set with Caco-2 [9] it was 28000 nM. Besides, the Ki was 89 nM in data set [1] and 250 nM in data set [2]. Moreover, in the data set on HFF-1 [5], the Activity is listed as < 50%. Besides, the result with MCF7 [6] and in the data set on MCF7 [8] was inactive. Further, the Drug metabolism in data set [7] turned out to be 13 µM.
As to `COc1cccc2c1C(=O)c1c(O)c3c(c(O)c1C2=O)C[C@@](O)(C(=O)CO)C[C@@H]3O[C@H]1C[C@H](N)[C@H](O)[C@H](C)O1` [DOXORUBICIN], the values for the IC50 in the data set on HFF-1 [3] and with Caco-2 [9] were > 100000 nM and 21000 nM, respectively. Also, the Activity in the data set on HFF-1 [5] is on record as < 50%.
The term inhibition denotes the share of the control response that was lost under treatment. Regarding `O=C(O)c1ccc(CO[N+](=O)[O-])cc1`, the Ki in data set [1] and in data set [2] was > 10000 nM in each case. Further, the IC50 in the data set with MCF7 [4] is > 100000 nM. Besides, the inhibition in data set [10] and in [12] was < 50% in each case. In addition, the Activity in the data set on MCF7 [11] is on record as <50%.
In the case of `Cc1ccc(C(=O)NCCCCN2CCC(Cc3ccccc3)CC2)cc1`, the Ki in data set [1] was found to be 127 nM; in data set [2] it was 62 nM. The IC50 with MCF7 [4] is 87000 nM. The Activity in the data set on MCF7 [11] is given as <50%.
With `Cc1ccc(C(=O)O)cc1` [4-METHYLBENZOIC ACID], the Ki in [1] and in data set [2] was > 10000 nM throughout. The IC50 in the data set with MCF7 [4] is > 100000 nM. Further, the inhibition in [10] and in data set [12] was < 50% throughout. Further, the Activity in the data set on MCF7 [11] is reported as <50%.
For `O=C(NCCCCCN1CCC(Cc2ccccc2)CC1)c1ccc(CO[N+](=O)[O-])cc1`, the results for the Ki in data set [1] and in data set [2] were 70 nM and 93 nM, respectively.
Take `O=C(O)c1ccc(CO)cc1`: the inhibition constant (Ki) in [1] and in data set [2] was > 10000 nM in each case. Further, the IC50 in the data set on MCF7 [4] was > 100000 nM. The inhibition in data set [10] and in data set [12] was < 50% each time. For the same compound, the Activity with MCF7 [11] is on record as <50%.
In the case of `O=C(NCCCN1CCC(Cc2ccccc2)CC1)c1cccc(CO[N+](=O)[O-])c1`, the Ki in [1] was determined as 93 nM; in data set [2], 64 nM.
`O=C(NC1CCN(Cc2ccccc2)CC1)c1ccc(CO[N+](=O)[O-])cc1`: the IC50 with HFF-1 [3], in the data set with MCF7 [4] and in the data set on Caco-2 [9] was > 100000 nM each time. Further, the Ki was 270 nM in data set [1] and 22 nM in data set [2]. Also, the Activity is < 50% in the data set with HFF-1 [5], <50% with Caco-2 [13] and <50% with MCF7 [11]. In addition, the Drug metabolism in data set [7] came to 6.3 µM.
`O=C(NCCCCN1CCC(Cc2ccccc2)CC1)c1cccc(CO[N+](=O)[O-])c1`: the Ki in data set [1] was 75 nM; in [2], 148 nM.
Regarding `O=C(Cc1cccc(CO[N+](=O)[O-])c1)NC1CCN(Cc2ccccc2)CC1`, the IC50 in the data set on HFF-1 [3], with MCF7 [4] and in the data set on Caco-2 [9] was > 100000 nM in each case. In addition, the figures for the Ki in [1] and in data set [2] were 320 nM and 19 nM, respectively. Further, the results for the Activity with HFF-1 [5], in the data set on Caco-2 [13] and in the data set with MCF7 [11] were < 50%, <50% and <50%, respectively. Moreover, the Drug metabolism in data set [7] came out at 1.3 µM.
`C[C@@H]1CCO[C@H]2Cn3cc(C(=O)NCc4ccc(F)cc4F)c(=O)c(O)c3C(=O)N12` [DOLUTEGRAVIR]: the Ki in [1] was found to be 18 nM.
With `O=C(NCCN1CCC(Cc2ccccc2)CC1)c1cccc(CO[N+](=O)[O-])c1`, the results for the IC50 with HFF-1 [3], in the data set on MCF7 [4] and in the data set on Caco-2 [9] were > 100000 nM, 36000 nM and 59000 nM, respectively. For the same compound, the Ki is 330 nM in [1] and 49 nM in data set [2]. In the data set on HFF-1 [5], the Activity is on record as < 50%. In addition, the Drug metabolism in data set [7] turned out to be 13 µM.
As for `O=C(NCCCN1CCC(Cc2ccccc2)CC1)c1ccc(CO[N+](=O)[O-])cc1`, the Ki was 230 nM in data set [1] and 145 nM in data set [2].
`O=C(NCCCCN1CCC(Cc2ccccc2)CC1)c1ccc(CO)cc1`: the figures for the Ki in data set [1] and in [2] were 2600 nM and 711 nM, respectively. Also, the IC50 in the data set on MCF7 [4] is > 100000 nM. Also, the Activity in the data set on MCF7 [11] is recorded as <50%.
Take `O=C(NCCN1CCC(Cc2ccccc2)CC1)c1ccc(CO[N+](=O)[O-])cc1`: the Ki in [1] came out at 2670 nM; in data set [2] it was 89 nM.
With `O=C(NC1CCN(Cc2ccccc2)CC1)c1cccc(CO[N+](=O)[O-])c1`, the values for the Ki in data set [1] and in data set [2] were 19 nM and 24 nM, respectively.
For `O=C(NCCCCCN1CCC(Cc2ccccc2)CC1)c1cccc(CO[N+](=O)[O-])c1`, the results for the Ki in data set [1] and in [2] were 142 nM and 50 nM, respectively.
